Rows were chosen to be rich in hits. Some 2.3% of all compounds tested hit in one or more screens of this group.
CD11b adhes enh – increases human CD11b/CD18 adhesion to fibrinogen. activation, % at 10 µM. K562 CD11b/CD18 adhesion to fibrinogen, ATPlite luminescence. P05107+P11215. 0.07% of 93,000 active;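 active means 10 µM primary screen giving 50% or more activity, confirmed by 40% or more on retest at that dose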
PTK2B oligo ant – Pyk2 (human) oligomerization antagonism; z-score (the deposit names both 25 µM and 10 µM); Q14289; 0.83% of 99,000 active; Q293 cells, Pyk2 FERM NanoBiT luminescence; hits give low values;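 active means Z-score of -3 or lower, scaled per plate to the spread of control and sample wells; inactive means z-score above -3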;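 further: negative z-score means lost luminescence so less FERM oligomerization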
Target sequence (Q14289 whole entry, looked up): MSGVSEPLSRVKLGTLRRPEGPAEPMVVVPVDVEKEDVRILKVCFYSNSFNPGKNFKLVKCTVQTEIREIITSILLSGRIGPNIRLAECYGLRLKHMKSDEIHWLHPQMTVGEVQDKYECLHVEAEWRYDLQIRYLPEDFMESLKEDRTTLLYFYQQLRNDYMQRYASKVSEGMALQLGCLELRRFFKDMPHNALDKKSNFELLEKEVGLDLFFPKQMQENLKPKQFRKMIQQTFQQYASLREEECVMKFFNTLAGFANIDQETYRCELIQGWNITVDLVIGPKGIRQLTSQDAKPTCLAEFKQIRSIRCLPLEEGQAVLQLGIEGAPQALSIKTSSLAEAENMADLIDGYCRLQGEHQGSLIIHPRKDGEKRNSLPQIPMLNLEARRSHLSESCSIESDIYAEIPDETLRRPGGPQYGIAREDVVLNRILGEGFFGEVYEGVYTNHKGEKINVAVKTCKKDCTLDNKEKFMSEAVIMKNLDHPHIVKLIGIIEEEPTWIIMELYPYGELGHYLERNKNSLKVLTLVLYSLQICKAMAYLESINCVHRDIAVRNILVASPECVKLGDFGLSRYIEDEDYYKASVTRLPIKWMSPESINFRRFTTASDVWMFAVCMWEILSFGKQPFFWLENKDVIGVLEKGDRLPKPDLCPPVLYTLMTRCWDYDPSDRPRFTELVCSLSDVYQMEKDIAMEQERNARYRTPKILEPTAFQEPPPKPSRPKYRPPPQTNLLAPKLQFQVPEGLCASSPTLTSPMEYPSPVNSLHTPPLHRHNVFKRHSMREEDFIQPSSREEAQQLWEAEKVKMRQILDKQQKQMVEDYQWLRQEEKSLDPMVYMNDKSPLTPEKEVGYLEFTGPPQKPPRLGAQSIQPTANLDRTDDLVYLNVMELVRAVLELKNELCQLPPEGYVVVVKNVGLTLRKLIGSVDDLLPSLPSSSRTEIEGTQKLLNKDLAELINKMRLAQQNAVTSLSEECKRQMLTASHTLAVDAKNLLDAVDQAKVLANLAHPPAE
E coli WT exp – E. coli BW25113 growth inhibition, expanded screen; 0.15% of 98,000 active; OD600 absorbance; AID 710; growth inhibition, % at 100 µM;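 active means growth inhibition above about 50% at one test dose, limit read from the data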;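 further: growth measured after 20 h incubation at 37 °C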
Ecoli tolC – blocks growth of E. coli BW25113 tolC mutant; 2.2% of 65,000 active; growth inhibition, % at 10 µM (by protocol); OD615;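 active means growth inhibition at or above a cutoff equal to the mean over every tested compound plus 3 SD, cut at about 60% in these data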;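 further: growth measured after 20 h incubation at 37 °C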
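test system = E. coli BW25113 ΔtolC::kan bacteria | medium = LB with kanamycin 50 µg/mL | signal = OD at 615 nm | schedule = 37 °C, 20 h exposure | evaluation = % inhibition of E. coli growth | compound dosing = one dose of 10 µM final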
CD11b adhes inh – CD11b/CD18-fibrinogen binding inhibition; AID 1497; K562 CD11b/CD18 adhesion to fibrinogen, ATPlite luminescence; Mn2+ added to activate the integrin; 0.54% of 93,000 active; inhibition, % at 10 µM; P05107+P11215;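 active means primary inhibition of 50% or more at 10 µM, then 40% or more on retest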
Starred values were filed as active, the others as inactive; · = no result given.

SMILES	CD11b adhes enh	PTK2B oligo ant	E coli WT exp	Ecoli tolC	CD11b adhes inh
COc1ccc(CNC(=O)c2ccc(S(=O)(=O)N3CCCC3)cc2)cc1OC	-1.4	1.72	-1.0	·	7.5
Cc1cc(C)nc(NS(=O)(=O)c2ccc(NC(=O)c3ccc(S(=O)(=O)N4CCOCC4)cc3)cc2)n1	·	-0.1	-8.0	·	·
Cc1cc(C)c(O)c(-c2cc(C(=O)Nc3ccc(S(=O)(=O)N4CCOCC4)cc3)[nH]n2)c1	0.1	-3.19*	-10.0	91.4*	9.4
CCOc1ccc(C2c3c(oc4ccccc4c3=O)C(=O)N2c2ccccn2)cc1OC (stereo unspecified)	·	·	·	-2.2	·
Fc1cccc(Cl)c1CNCc1ccccc1Cl	-4.7	-1.1	10.0	·	-2.5
CC(C)(C)C1CCC2(CC1)C(C#N)=C(SCC(=O)Nc1ccccc1)NC(=O)C2C#N (stereo unspecified)	-11.8	-1.39	2.0	15.5	103.2
CC(C)C[C@H](NC(=O)OC(C)(C)C)c1nnc(SCc2cccc(F)c2)o1	19.8	-0.87	-4.0	73.2*	-5.0
CCc1ccccc1NS(=O)(=O)c1ccc2[nH]cc(C(=O)NCc3ccco3)c(=O)c2c1	·	-0.47	1.0	100.0*	·
COc1ccc(-n2c(C)cc(C(=O)COC(=O)Cn3cnc4ccccc43)c2C)cc1	-8.9	0.1	16.0	62.9*	97.1*
CCOC(=O)c1cccc(NC(=O)CN(c2ccc(C)cc2)S(=O)(=O)c2c(C)n[nH]c2C)c1	-0.1	-3.02*	-7.0	32.4	-2.3
CCOC(=O)C1=C(C)Nc2nc(=S)[nH]n2C1c1ccc(Cl)cc1 (stereo unspecified)	30.4	-0.99	4.0	·	-3.6
O=c1c2cc(-c3ccccc3)sc2ncn1-n1cccc1	0.4	0.8	-7.0	·	2.8
Cc1[nH]n(-c2cccc3ccccc23)c(=O)c1/C=N/c1sc2c(c1C#N)CCC2	-13.3	0.13	0.0	·	100.3*
O=c1[nH]c2ccc(S(=O)(=O)N3CCN(c4ccccc4F)CC3)cc2s1	-7.2	-2.83	-5.0	99.5*	74.4
Cc1ccc(-n2nc3c(c2NC(=O)c2ccc(S(=O)(=O)N4CCOCC4)cc2)CSC3)c(C)c1	80.0*	-0.3	0.0	-21.9	-10.5
Cc1ccc(NC2SC(=O)N(CC(=O)O)C2=O)cc1 (stereo unspecified)	-0.6	0.35	6.0	·	-6.6
COc1ccc(NC(=O)C2CCN(S(=O)(=O)c3c(C)noc3C)CC2)cc1Cl	-3.0	0.53	-6.0	·	7.1
CCC(C)(C)n1nnnc1C(c1cc2ccc(C)cc2[nH]c1=O)N(Cc1cccnc1)Cc1ccco1 (stereo unspecified)	2.4	-0.12	-9.0	70.9*	-24.4
CCc1nnc(NC(=O)c2c(O)c3cccc4c3n(c2=O)CC4)s1	9.1	·	·	19.9	3.9
Cc1ccc(C2CN(C)C3(C(=O)Nc4ccccc43)C23COc2ccccc2C3=O)cc1 (stereo unspecified)	·	-3.57*	-2.0	·	·
O=C(Nc1ccc(Cl)cc1)NC1CCCC1Cc1ccco1 (stereo unspecified)	-2.6	1.15	23.0	100.0*	12.2
CCOc1ccc(N=C2NC(=O)S/C2=C\c2ccc(Cl)cc2)cc1	-6.9	0.42	4.0	·	2.3
COC(=O)COc1ccc(S(=O)(=O)N2CCc3ccccc3C2)cc1C	1.3	0.95	-7.0	·	2.0
CCCCC(=O)Nc1sc2c(c1C(=O)OCC)CCC(C=O)=C2Cl	-5.4	-3.04*	7.0	·	-1.2
CCCn1c(=O)c(C(=O)Nc2nnc(C)s2)c(O)c2ccccc21	·	·	·	79.9*	·
SMILES	CD11b adhes enh	PTK2B oligo ant	E coli WT exp	Ecoli tolC	CD11b adhes inh
c1ccc2c(N3CCCCC3)nc(N3CCCC3)nc2c1	-2.1	-0.31	17.0	14.0	16.3
COc1ccc(C2N=C(N)N=C(N)N2c2ccccc2OC)cc1OC (stereo unspecified)	·	0.8	2.0	·	·
CN(Cc1ccccc1)c1ncnc2c1cnn2-c1ccccc1	-4.0	-1.49	-15.0	92.3*	38.2
COc1ncnc2c1cnn2-c1ccccc1	-3.9	0.43	-3.0	·	-1.1
CC(C)c1nnc(NC(=O)c2c(O)c3cccc4c3n(c2=O)CCC4)s1	71.6	-0.72	-2.0	100.0*	11.7
O=C(Nc1cc(Sc2ccccn2)cc([N+](=O)[O-])c1)c1ccc(Cl)cc1	·	-3.71*	-2.0	·	·
Cc1ccc(C)n1-n1cnc2sc(-c3ccccc3)cc2c1=O	·	-0.31	-15.0	88.2*	·
COc1ccc(NS(=O)(=O)c2cc(-c3nnnn3C)ccc2OC)cc1	8.7	-0.08	7.0	-1.6	-1.9
CCOC(=O)C1=C(C)NC2=C(C(=O)CC(c3cccs3)C2)C1c1cccs1 (stereo unspecified)	·	-3.33*	·	·	·
Cc1[nH]n2c(=O)c3c(nc2c1-c1cccc2ccccc12)CCC3	·	-0.95	4.0	·	·
CCSc1nc(N)c(C#N)c(-c2ccccc2Cl)c1C#N	-2.2	-3.73*	-5.0	14.3	7.9
CCC(=O)Nc1nc(-c2ccccc2)ns1	·	-0.23	·	·	·
COc1cccc(-c2cc(C(=O)N3CC4(C)CC3CC(C)(C)C4)no2)c1 (stereo unspecified)	0.6	-1.35	-9.0	79.8*	2.9
C=CCSc1nc(N)c(C#N)c(-c2ccc(C)cc2)c1C#N	6.4	-3.46*	-5.0	18.7	-20.5
COc1ccc(C(=O)NC2(C(F)(F)F)C(=O)N(Cc3ccco3)C3=C2C(=O)CC(C)(C)C3)cc1OC (stereo unspecified)	·	0.12	3.0	·	·
O=c1c2c(nc3cc(-c4cccc(Cl)c4)[nH]n13)CCC2	·	-0.06	3.0	·	·
CC(=O)c1c(C(C)=O)c(C)n(NC(=O)c2ccncc2)c1C	·	-0.85	6.0	11.0	·
OC1CCCN(c2c3c(nc4cc(-c5cccc(Cl)c5)nn24)CCC3)C1 (stereo unspecified)	·	-3.24*	-3.0	12.6	·
CC(C)Oc1ccc(C2CC(=O)N(c3ccccc3)C2=O)cc1 (stereo unspecified)	-5.1	-1.27	-2.0	·	3.1
O=C(O)c1oc2ccc(Br)cc2c1-n1cccc1	3.2	3.22	·	35.0	-3.6
O=S(=O)(NCCSCc1c(Cl)cccc1Cl)c1ccc2c(c1)OCCO2	-2.6	-4.34*	-20.0	·	13.3
CCn1c(C(=O)OC)cc2c1ccn2-c1ccc(F)cc1	-0.6	0.38	4.0	96.4*	-1.4
CC(C)CCNC(=O)CCCC1=NS(=O)(=O)c2ccccc2N1	·	0.66	·	·	·
Cc1cc(N2C(=O)C3C4C=CC(C4)C3C2=O)ccc1Br (stereo unspecified)	-3.7	-0.86	1.0	-13.0	-32.5
C/C(=N\NC(=O)c1ccc(Br)cc1)C1C(=O)c2ccccc2C1=O	-7.0	-2.7	18.0	·	96.8*
SMILES	CD11b adhes enh	PTK2B oligo ant	E coli WT exp	Ecoli tolC	CD11b adhes inh
Cc1ccc(NC(=O)c2c(O)c3ccccc3n(C)c2=O)nc1	-4.9	0.52	-7.0	16.8	26.7
CSc1ccc(/C=N/NC(=O)CNc2cccc3ccccc23)cc1	33.1	·	·	·	-0.1
CCn1cc(C(=O)OCC(=O)OC2CC(C)CCC2C(C)C)c(=O)c2ccc(C)nc21 (stereo unspecified)	3.8	-0.89	10.0	84.3*	-3.6
CCc1c(C#N)c(SCCC(=O)Nc2ccc(OC)cc2)nc2c1C(=O)CC(C)(C)C2	0.0	-3.09*	-12.0	·	10.7
Cc1cccc(N2CCN(C(=O)CSCc3c(C)noc3C)CC2)c1C	-9.3	0.89	8.0	21.4	98.6*
Cc1noc(C)c1COC(=O)c1ccccc1Sc1ccccc1C#N	-2.1	-1.08	-13.0	52.3	25.1
C=CCn1c(COc2ccc(Cl)cc2)nnc1SCC(=O)N1CC(=O)Nc2ccccc21	3.8	-0.34	5.0	13.6	-4.5

From PubChem
